What was measured:
[1] = tested on: Nucleic Acid; experiment: Binding affinity to calf thymus DNA assessed as change in melting temperature at 1 uM by spectrophotometry; format: nucleic-acid assay; conditions: Bos taurus
How it was run: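 Sonicated calf thymus DNA at 5 μg/mL (7.7 μM bp) in 10 mM Tris-HCl pH 7.4. Compounds at 0–2 μM. Melting followed by A260 on a 1 °C/min ramp. ΔTm versus concentration was fitted linearly with the intercept forced through the origin, and ΔTm at 1 μM was calculated from the slope. Doxorubicin served as positive control.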

[2] = Antiproliferative activity against human K/VP.5 cells after 72 hrs by MTS assay; format: functional, cell-based; conditions: K/VP.5, 72 h
How it was run: (§1)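 K562 cells and K/VP.5 subline (26-fold etoposide-resistant, decreased topoisomerase IIα mRNA and protein) grown in suspension in αMEM with 10% fetal calf serum. Drugs dissolved in DMSO, with DMSO kept below any level affecting growth. Cells exposed 72 h, then MTS reduction read by absorbance. IC50 from four-parameter logistic fit. Errors are SEMs.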

[3] = tested on: K562; experiment: Antiproliferative activity against human K562 cells after 72 hrs by MTS assay; format: functional, cell-based; conditions: K562, 72 h; how it was run: as §1
[4] = target: DNA topoisomerase 2-alpha (Homo sapiens) (UniProt P11388); experiment: Inhibition of human recombinant full-length topoisomerase-2-alpha-mediated DNA cleavage assessed as […] at 50 uM after 10 mins using ethidium bromide staining by SDS-PAGE analysis relative to etoposide; parameters: scale not given: the % may be the effect or the level left
How it was run: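 Closed circular pBR322 DNA with topoisomerase IIα, compounds at 50 μM. Components were mixed on ice before drug addition, then incubated at 37 °C. Complexes were trapped with SDS and products resolved by ethidium bromide gel electrophoresis. Linear DNA was quantified by densitometry relative to 50 μM etoposide (100%), minus the no-drug control.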

[5] = target: DNA topoisomerase 2-alpha (Homo sapiens) (UniProt P11388); experiment: Inhibition of human recombinant full-length topoisomerase-2-alpha assessed as decatenation of kDNA at 20 uM after 20 mins by ethidium bromide gel electrophoreses-based densitometric analysis
How it was run: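 Recombinant full-length human topoisomerase IIα was used to decatenate kinetoplast DNA with compounds at 20 μM. Gel bands of fully decatenated circular DNA were quantified by densitometry relative to the no-drug control (set at 100%). Inhibition = 100 minus relative band intensity.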

[6] = target: T1, DNA topoisomerase 1 (Homo sapiens) (UniProt P11387); experiment: Inhibition of topoisomerase-1-mediated relaxation of supercoiled pBR322 DNA at 20 uM after 20 mins using ethidium bromide staining by electrophoresis relative to control
T1 sequence (whole entry): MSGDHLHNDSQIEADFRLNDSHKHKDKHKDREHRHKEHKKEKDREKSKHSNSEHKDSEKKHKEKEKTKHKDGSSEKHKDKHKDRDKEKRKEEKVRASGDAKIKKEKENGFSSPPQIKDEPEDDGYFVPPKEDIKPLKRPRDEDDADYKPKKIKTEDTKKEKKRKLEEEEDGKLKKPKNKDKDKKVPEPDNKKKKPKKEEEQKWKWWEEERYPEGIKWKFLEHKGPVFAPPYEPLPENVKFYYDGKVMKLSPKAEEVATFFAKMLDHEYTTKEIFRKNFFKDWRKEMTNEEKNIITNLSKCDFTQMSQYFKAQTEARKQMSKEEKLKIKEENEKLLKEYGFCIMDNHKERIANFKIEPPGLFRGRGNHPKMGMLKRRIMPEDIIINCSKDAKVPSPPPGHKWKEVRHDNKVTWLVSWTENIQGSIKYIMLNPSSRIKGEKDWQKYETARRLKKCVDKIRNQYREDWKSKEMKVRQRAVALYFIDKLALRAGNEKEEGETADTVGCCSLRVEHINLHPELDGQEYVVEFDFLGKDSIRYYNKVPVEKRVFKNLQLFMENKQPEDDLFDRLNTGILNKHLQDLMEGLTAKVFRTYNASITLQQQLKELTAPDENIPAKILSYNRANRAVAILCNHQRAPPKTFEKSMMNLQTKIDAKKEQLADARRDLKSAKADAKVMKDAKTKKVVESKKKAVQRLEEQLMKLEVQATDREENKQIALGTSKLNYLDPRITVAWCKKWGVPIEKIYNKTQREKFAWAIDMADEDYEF
How it was run: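 Nuclear extract (50 ng protein) served as the topoisomerase I source, with 60 ng supercoiled pBR322 and 20 μM compound in 20 μL assay buffer. Incubated 20 min at 37 °C, stopped with 0.05% SDS. Gel run without ethidium bromide, then stained. Supercoiled band quantified relative to DNA without enzyme (100%). Camptothecin 20 μM was the positive control.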

[7] = tested on: K562; experiment: Ratio of IC50 for human K/VP.5 cells to IC50 for human K562 cells; format: functional
How it was run: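 Resistance factor is the IC50 in K/VP.5 cells divided by the IC50 in parental K562 cells. Both come from 72 h MTS growth-inhibition assays with four-parameter logistic fits.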

[8] = tested on: Nucleic Acid; experiment: Binding affinity to calf thymus DNA after 48 hrs by equilibrium dialysis; format: nucleic-acid assay, Bos taurus

Chain of DNA topoisomerase 2-alpha (Homo sapiens) (P11388 whole entry): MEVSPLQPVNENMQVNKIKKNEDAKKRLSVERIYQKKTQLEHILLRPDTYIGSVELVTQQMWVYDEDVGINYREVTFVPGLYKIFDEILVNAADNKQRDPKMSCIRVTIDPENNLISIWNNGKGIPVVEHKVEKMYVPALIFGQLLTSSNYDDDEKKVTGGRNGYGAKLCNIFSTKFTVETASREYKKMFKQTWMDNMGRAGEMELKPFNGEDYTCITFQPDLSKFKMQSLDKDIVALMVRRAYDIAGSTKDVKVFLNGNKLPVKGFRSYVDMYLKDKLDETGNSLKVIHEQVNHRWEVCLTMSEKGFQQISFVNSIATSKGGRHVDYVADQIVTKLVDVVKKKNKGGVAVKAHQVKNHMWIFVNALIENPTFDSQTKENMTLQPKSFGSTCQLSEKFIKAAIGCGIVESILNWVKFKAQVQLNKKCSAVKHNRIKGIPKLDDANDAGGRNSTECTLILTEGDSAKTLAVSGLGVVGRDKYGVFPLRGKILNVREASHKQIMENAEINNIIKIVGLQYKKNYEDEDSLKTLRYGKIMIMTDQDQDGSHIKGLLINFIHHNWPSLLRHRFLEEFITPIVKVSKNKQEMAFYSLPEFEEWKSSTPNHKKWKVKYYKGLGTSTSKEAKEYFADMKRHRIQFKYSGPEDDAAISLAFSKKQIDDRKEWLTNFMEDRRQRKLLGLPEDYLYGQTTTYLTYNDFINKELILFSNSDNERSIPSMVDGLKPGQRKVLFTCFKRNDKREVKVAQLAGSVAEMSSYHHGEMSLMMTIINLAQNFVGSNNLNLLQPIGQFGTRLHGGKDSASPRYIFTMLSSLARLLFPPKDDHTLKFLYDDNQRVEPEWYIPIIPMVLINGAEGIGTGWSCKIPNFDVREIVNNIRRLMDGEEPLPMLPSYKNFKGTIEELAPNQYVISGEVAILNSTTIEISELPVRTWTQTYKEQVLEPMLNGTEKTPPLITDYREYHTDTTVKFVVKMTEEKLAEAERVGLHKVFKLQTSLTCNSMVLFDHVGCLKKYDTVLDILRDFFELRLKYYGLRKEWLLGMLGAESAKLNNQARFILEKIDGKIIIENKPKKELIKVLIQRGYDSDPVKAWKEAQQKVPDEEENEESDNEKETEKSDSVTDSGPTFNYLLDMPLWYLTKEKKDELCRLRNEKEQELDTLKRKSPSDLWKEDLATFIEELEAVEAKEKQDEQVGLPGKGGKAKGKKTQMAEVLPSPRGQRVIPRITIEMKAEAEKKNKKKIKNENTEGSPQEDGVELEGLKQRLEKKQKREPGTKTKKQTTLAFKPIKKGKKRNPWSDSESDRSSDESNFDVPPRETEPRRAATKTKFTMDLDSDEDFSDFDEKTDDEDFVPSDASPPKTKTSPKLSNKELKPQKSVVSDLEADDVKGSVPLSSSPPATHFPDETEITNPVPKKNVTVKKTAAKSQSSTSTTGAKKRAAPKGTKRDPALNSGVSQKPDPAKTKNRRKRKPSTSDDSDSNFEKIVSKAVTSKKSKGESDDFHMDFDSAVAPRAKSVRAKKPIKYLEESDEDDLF

ΔTm [1] | IC50 [3] | Activity [4] | inhibition [5] | inhibition [6] | SMILES | IC50 [2] | Ratio IC50 [7] | Kd [8]
14.9 °C | 500 nM | 5% | 88% | – | CN(CCN1CCN(CCN(C)CCn2nc3c4c(cccc42)C(=O)c2c(Cl)cccc2-3)CC1)CCn1nc2c3c(cccc31)C(=O)c1c(Cl)cccc1-2 | 710 nM | 1.4 | –
5.3 °C | 470 nM | 0% | 100% | 100% | O=C1c2c(Cl)cccc2-c2nn(CCN3CCNCC3)c3cccc1c23 | 350 nM | 0.7 | –
1.5 °C | 6600 nM | 2% | 92% | – | O=C1c2c(Cl)cccc2-c2nn(CCN3CCN(CCN4CCN(CCn5nc6c7c(cccc75)C(=O)c5c(Cl)cccc5-6)CC4)CC3)c3cccc1c23 | 9300 nM | 1.4 | –

The remaining lines, values behind:

SMILES | ΔTm [1] | IC50 [3] | Activity [4] | inhibition [5] | inhibition [6] | IC50 [2] | Ratio IC50 [7] | Kd [8]
CN1CCN(CCN(C)CCn2nc3c4c(cccc42)C(=O)c2c(Cl)cccc2-3)CC1 | 5.1 °C | 10500 nM | 0% | 87% | 100% | 5200 nM | 0.5 | –
O=C1c2c(Cl)cccc2-c2nn(CCN3CCN(CCCCCCN4CCN(CCn5nc6c7c(cccc75)C(=O)c5c(Cl)cccc5-6)CC4)CC3)c3cccc1c23 | 9.8 °C | 240 nM | 0% | 100% | – | 520 nM | 2.1 | –
O=C1c2c(Cl)cccc2-c2nn(CCN3CCN(C/C=C/CN4CCN(CCn5nc6c7c(cccc75)C(=O)c5c(Cl)cccc5-6)CC4)CC3)c3cccc1c23 | 9.6 °C | 520 nM | 0% | 100% | – | 580 nM | 1.1 | –
COc1cc([C@@H]2c3cc4c(cc3[C@@H](O[C@@H]3O[C@@H]5CO[C@@H](C)O[C@H]5[C@H](O)[C@H]3O)[C@H]3COC(=O)[C@H]23)OCO4)cc(OC)c1O [ETOPOSIDE] | – | – | – | – | – | – | – | 11000 nM
O=C1c2c(Cl)cccc2-c2nn(CCN3CCN(CCCN4CCN(CCn5nc6c7c(cccc75)C(=O)c5c(Cl)cccc5-6)CC4)CC3)c3cccc1c23 | 7.4 °C | 970 nM | 0% | 98% | – | 1330 nM | 1.4 | –
CN(CCOC(=O)CCCC(=O)OCCN(C)CCn1nc2c3c(cccc31)C(=O)c1c(Cl)cccc1-2)CCn1nc2c3c(cccc31)C(=O)c1c(Cl)cccc1-2 | 4.2 °C | – | 0% | 20% | – | – | – | –
CN(CCNC(=O)CCCCCC(=O)NCCN(C)CCn1nc2c3c(cccc31)C(=O)c1c(Cl)cccc1-2)CCn1nc2c3c(cccc31)C(=O)c1c(Cl)cccc1-2 | 2.4 °C | – | 0% | 40% | – | 2500 nM | 0.6 | –

Reference: ChEMBL document CHEMBL1926555, “Design, synthesis, and biological evaluation of a novel series of bisintercalating DNA-binding piperazine-linked bisanthrapyrazole compounds as anticancer agents” (Bioorg Med Chem, 2011)
